According to ChEMBL document CHEMBL1240471, “Synthesis and anticancer activity of chromone-based analogs of lavendustin A” (Eur J Med Chem, 2010):
≈ marks a conversion by molar mass, not a printed value.

Assays:
Format in all cases: functional, cell-based
SK-MEL-2 = test: Growth inhibition of human SK-MEL-2 cells after 72 hrs by SRB assay; details: SK-MEL-2, 72 h
Method in brief: (§1)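 Cells were seeded at 5 × 10³ cells/well in 96-well plates. Various sample concentrations were added in triplicate, and plates were incubated for 72 h at 37 °C in 5% CO₂. Optical density was read at 520 nm. GI₅₀ was taken as the concentration inhibiting cell growth by 50%.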

A-431 = test: Growth inhibition of human A431 cells after 72 hrs by SRB assay; details: A-431, 72 h; method in brief: as §1
HCT-15 = test: Growth inhibition of human HCT15 cells after 72 hrs by SRB assay; details: HCT-15, 72 h; method in brief: as §1
KB = test: Growth inhibition of human KB cells after 72 hrs by SRB assay; method in brief: as §1
SK-OV-3 = test: Growth inhibition of human SKOV3 cells after 72 hrs by SRB assay; details: SK-OV-3, 72 h
A549 = test: Growth inhibition of human A549 cells after 72 hrs by SRB assay; details: A549, 72 h
Method in brief: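 A-549 cells were seeded at 2 × 10³ cells/well. Various sample concentrations were tested in triplicate over 72 h at 37 °C under 5% CO₂. Absorbance was read at 520 nm. GI₅₀ was assigned as the concentration giving 50% growth inhibition.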

| SMILES | IC50 (SK-MEL-2) [µg/mL] | IC50 (A-431) [µg/mL] | IC50 (HCT-15) [µg/mL] | IC50 (KB) [µg/mL] | IC50 (SK-OV-3) [µg/mL] | IC50 (A549) [µg/mL] |
| --- | --- | --- | --- | --- | --- | --- |
| Cc1cc(=O)c2ccc(O)c(CN(Cc3ccccc3)Cc3ccccc3)c2o1 | 17.8 (≈ 46.1 µM) | 19.5 (≈ 50.6 µM) | 11.3 (≈ 29.4 µM) | 15.1 (≈ 39.2 µM) | 19 (≈ 49.2 µM) | 11.9 (≈ 30.9 µM) |
| COc1ccc(CN(Cc2ccccc2)Cc2c(O)ccc3c(=O)cc(C)oc23)cc1 | 78.6 (≈ 189 µM) | 44.7 (≈ 108 µM) | 10.7 (≈ 25.8 µM) | 42.7 (≈ 103 µM) | 24.5 (≈ 59.1 µM) | 14.1 (≈ 34 µM) |
| Cc1cc(=O)c2ccc(O)c(CN(CCc3ccccc3)Cc3ccccc3)c2o1 | 17.4 (≈ 43.5 µM) | 18.5 (≈ 46.3 µM) | 11.7 (≈ 29.3 µM) | 14.5 (≈ 36.3 µM) | 21.6 (≈ 54 µM) | 12.3 (≈ 30.9 µM) |
| COc1ccc(CCN(Cc2ccccc2)Cc2c(O)ccc3c(=O)cc(C)oc23)cc1 | 19.9 (≈ 46.4 µM) | 25.2 (≈ 58.7 µM) | 15.8 (≈ 36.8 µM) | 16.1 (≈ 37.4 µM) | 65 (≈ 151 µM) | 16.6 (≈ 38.7 µM) |
| COc1ccc(CCN(Cc2ccccc2)Cc2c(O)ccc3c(=O)cc(C)oc23)cc1OC | 21.9 (≈ 47.6 µM) | > 100 | 31.5 (≈ 68.5 µM) | 24.3 (≈ 53 µM) | 41.7 (≈ 90.7 µM) | 26.1 (≈ 56.8 µM) |
| CCN(Cc1ccc(OC)cc1)Cc1c(O)ccc2c(=O)cc(C)oc12 | 60.3 (≈ 171 µM) | 41.9 (≈ 119 µM) | 22.4 (≈ 63.5 µM) | 47.4 (≈ 134 µM) | 57.5 (≈ 163 µM) | 38.7 (≈ 110 µM) |
| COc1ccc(CN(Cc2ccc([N+](=O)[O-])cc2)Cc2c(O)ccc3c(=O)cc(C)oc23)cc1 | > 100 | > 100 | 28.6 (≈ 62.1 µM) | 24.4 (≈ 53 µM) | > 100 | 24.5 (≈ 53.1 µM) |
| COc1ccc(CN(Cc2ccc3ccccc3c2)Cc2c(O)ccc3c(=O)cc(C)oc23)cc1 | > 100 | 16.4 (≈ 35.2 µM) | 6.89 (≈ 14.8 µM) | 17.6 (≈ 37.8 µM) | > 100 | 6.01 (≈ 12.9 µM) |
| COc1ccc(CN(Cc2ccc(OC)cc2)Cc2c(O)ccc3c(=O)cc(C)oc23)cc1 | 31.6 (≈ 71 µM) | 38.9 (≈ 87.3 µM) | 53.7 (≈ 121 µM) | 17.8 (≈ 39.9 µM) | > 100 | 62.5 (≈ 140 µM) |
| CCN(CCc1ccccc1)Cc1c(O)ccc2c(=O)cc(C)oc12 | 57.5 (≈ 171 µM) | > 100 | 43.2 (≈ 128 µM) | 32.6 (≈ 96.6 µM) | > 100 | 32.7 (≈ 96.8 µM) |
| Cc1cc(=O)c2ccc(O)c(CN(CCc3ccccc3)Cc3ccc([N+](=O)[O-])cc3)c2o1 | 74.1 (≈ 167 µM) | 61 (≈ 137 µM) | 7.68 (≈ 17.3 µM) | 10.8 (≈ 24.4 µM) | > 100 | 9.92 (≈ 22.3 µM) |
| COc1ccc(CN(CCc2ccccc2)Cc2c(O)ccc3c(=O)cc(/C=C/c4ccccc4)oc23)cc1 | > 100 | – | 49.4 (≈ 95.4 µM) | 35 (≈ 67.6 µM) | – | 17.9 (≈ 34.6 µM) |
